Measured values published in ChEMBL document CHEMBL1143345, “Towards Gram-negative antivirulence drugs: new inhibitors of HldE kinase” (Bioorg Med Chem, 2009).
Activity calls are given as the source filed them. The rule behind the calls is not given here.

T1: Ribokinase (Escherichia coli K-12, UniProt P0A9J6)
T1 sequence (P0A9J6 whole entry): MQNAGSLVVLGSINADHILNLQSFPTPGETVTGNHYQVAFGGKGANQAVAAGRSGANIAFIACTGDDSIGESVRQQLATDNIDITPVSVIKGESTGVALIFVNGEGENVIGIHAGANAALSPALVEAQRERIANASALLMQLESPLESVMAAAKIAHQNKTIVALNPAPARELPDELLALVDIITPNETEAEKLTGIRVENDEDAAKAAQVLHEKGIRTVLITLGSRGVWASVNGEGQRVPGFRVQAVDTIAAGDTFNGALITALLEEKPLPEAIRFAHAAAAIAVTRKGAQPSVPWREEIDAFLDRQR


Assays:
[1] = Inhibition of Escherichia coli O18:K1 C7 HldE by luminescent assay
In short: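 His-tagged E. coli O18:K1 C7 HldE (3 nM) pre-incubated 30 min at room temperature with inhibitor (≤5% DMSO). Then H-7-P 0.2 uM and ATP 0.2 uM added for 40 min in pH 7.5 Hepes, 1 mM MnCl2, 25 mM KCl, 0.012% Triton X-100, 1 mM DTT. ATP depletion read by luciferase luminescence; IC50 from 6–10 concentrations, means of three experiments.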

[2] = Inhibition of Neisseria meningitidis 2C43 HldA by luminescent assay
In short: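 His-tagged N. meningitidis 2C43 HldA (20 nM) pre-incubated 30 min at room temperature with inhibitor, then H-7-P 0.2 uM and ATP 0.2 uM added for 40 min. Buffer pH 7.5 Hepes, 1 mM MnCl2, 25 mM KCl, 0.012% Triton X-100, 1 mM DTT. Residual ATP measured by luciferase/luciferin luminescence; IC50 fitted from 6–10 concentrations.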

[3] = target: T1, Ribokinase; test: Inhibition of Escherichia coli K12 MG1655 ribokinase by luminescent assay
In short: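 His-tagged E. coli K12 MG1655 ribokinase (0.6 nM) in pH 7.5 Hepes buffer with 1 mM MnCl2, 25 mM KCl, 0.012% Triton X-100, 1 mM DTT. Inhibitor pre-incubated 30 min at room temperature, then D-ribose 3 uM and ATP 3 uM added for 40 min. Remaining ATP detected by luciferase/luciferin luminescence; IC50 fitted from 6–10 concentrations.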

[4] = tested on: Escherichia coli; test: Inhibition of Escherichia coli O18:K1 C7 HldE in presence of Triton-X100 by luminescent assay
[5] = tested on: Escherichia coli; test: Inhibition of Escherichia coli O18:K1 C7 HldE in presence of D-glycero-D-manno-heptose-7-phosphate by luminescent assay
[6] = Inhibition of Escherichia coli O18:K1 C7 HldE by fluorescent assay
In short: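 Coupled fluorescent HldE-kinase assay: His-tagged E. coli O18:K1 C7 HldE (66 pM), 30 min inhibitor pre-incubation at room temperature, then H-7-P 1 uM, ATP 50 uM with PK/PEP/LDH/NADH. pH 7.5 Hepes, 1 mM MnCl2, 25 mM KCl, 0.012% Triton X-100, 1 mM DTT. NADH fluorescence read kinetically; Ki derived, substrate levels varied for competition.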

[7] = tested on: Escherichia coli; test: Activity of Escherichia coli O18:K1 C7 HldE in presence of 1.8 uM D-glycero-D-manno-heptose-7-phosphate
In short: (§1)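 His-tagged HldE, Ni-NTA purified, steady-state kinetics with ATP varied at fixed H-7-P. Conditions are pH 7.5 with 1 mM MnCl2, 25 mM KCl and 5% DMSO in Hepes/Triton X-100/DTT buffer. ADP is detected by a pyruvate kinase/lactate dehydrogenase coupled system, reading NADH fluorescence kinetically (ex 360, em 520 nm). Values ± SD.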

[8] = tested on: Escherichia coli; test: Activity of Escherichia coli O18:K1 C7 HldE in presence of 0.2 uM D-glycero-D-manno-heptose-7-phosphate; in short: as §1
[9] = tested on: Neisseria meningitidis; test: Activity of Neisseria meningitidis 2C43 HldA in presence of 0.2 uM D-glycero-D-manno-heptose-7-phosphate
In short: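 His-tagged HldA, Ni-NTA purified, at 20 nM with 0.2 µM H-7-P and ATP. Buffer is 50 mM Hepes pH 7.5, 1 mM MnCl2, 25 mM KCl, 0.012% Triton X-100 and 1 mM DTT. Reaction runs 40 min at room temperature. ATP depletion is read by luciferase/D-luciferin luminescence.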

[10] = tested on: Escherichia coli; test: Activity of Escherichia coli O18:K1 C7 HldE in presence of 50 uM ATP
In short: (§2)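 His-tagged E. coli O18:K1 C7 HldE kinase steady-state kinetics, pH 7.5 with 1 mM MnCl2, 25 mM KCl, 5% DMSO. H-7-P Km measured at fixed ATP 50 uM or 0.3 uM; ADP formation followed by PK/LDH-coupled NADH fluorescence (ex 360, em 520 nm), read kinetically; values ± SD.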

[11] = tested on: Escherichia coli; test: Activity of Escherichia coli O18:K1 C7 HldE in presence of 0.3 uM ATP; in short: as §2
[12] = compound: Nc1ncnc2c1ncn2[C@@H]1O[C@H](COP(=O)(O)OP(=O)(O)OP(=O)(O)O)[C@@H](O)[C@H]1O; test: Activity of Escherichia coli K12 MG1655 ribokinase in presence of 3 uM D-ribose; conditions: Escherichia coli K-12
In short: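 His-tagged ribokinase, Ni-NTA purified, at 0.6 nM with 3 µM D-ribose and ATP. Buffer is 50 mM Hepes pH 7.5, 1 mM MnCl2, 25 mM KCl, 0.012% Triton X-100 and 1 mM DTT. Reaction runs 40 min at room temperature. ATP depletion is read by luciferase/D-luciferin luminescence. Values ± SD.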

Row | Molecule | IC50 [1] [µM] | other results
1 | Cc1oc(-c2ccccc2N)nc1C(=O)N(CC(=O)O)Cc1ccccn1 | 31 | 
2 | Cc1nc(-c2cccc([N+](=O)[O-])c2)sc1C(=O)N(CC(=O)O)Cc1nc2ccccc2s1 | 0.5 | IC50 [2]: 75 µM; IC50 [3]: > 300 µM
3 | Cc1nc(-c2ccccc2)oc1C(=O)N(CC(=O)O)Cc1ccccn1 | 69 | Activity [4]: Active; Activity [5]: Active; Ki [6]: 38 µM
4 | Cc1oc(-c2ccc(N)cc2)nc1C(=O)N(CC(=O)O)Cc1ccccn1 | 22 | 
5 | Cc1oc(-c2ccccc2)cc1C(=O)N(CC(=O)O)Cc1ccccn1 | 42 | 
6 | Cc1oc(-c2ccc(C(F)(F)F)cc2)nc1C(=O)N(CC(=O)O)Cc1ccccn1 | 142 | 
7 | Cc1nc(-c2cccc(S(C)(=O)=O)c2)sc1C(=O)N(CC(=O)O)Cc1nc2ccccc2s1 | 75 | 
8 | Cn1nc(-c2ccccc2)cc1C(=O)N(CC(=O)O)Cc1ccccn1 | 57 | 
9 | COc1cccc(-c2nc(C(=O)N(CC(=O)O)Cc3ccc4ccccc4n3)c(C)o2)c1 | 12 | 
10 | O=C(O)CN(Cc1ccccn1)C(=O)c1ccc(-c2ccccc2)cc1 | > 300 | 
11 | Cc1nc(-c2ccc3[nH]ccc3c2)sc1C(=O)N(CC(=O)O)Cc1nc2ccccc2s1 | 0.33 | IC50 [2]: 8.5 µM; IC50 [3]: > 100 µM
12 | Cc1nc(-c2ccccc2)oc1C(=O)N(CC(=O)O)Cc1ccccc1N | > 300 | 
13 | COc1ccc(-c2nc(C(=O)N(CC(=O)O)Cc3ccccn3)c(C)o2)cc1 | 75 | 
14 | Cc1onc(-c2ccccc2)c1C(=O)N(CC(=O)O)Cc1ccccn1 | > 300 | 
15 | Cc1oc(-c2ccccc2)nc1C(=O)N(CC(=O)O)Cc1ccco1 | > 300 | 
16 | Cc1oc(-c2cccc(Br)c2)nc1C(=O)N(CC(=O)O)Cc1ccccn1 | 10 | 
17 | COc1cc(-c2nc(C)c(C(=O)N(CC(=O)O)Cc3nc4ccccc4s3)s2)ccc1N | 0.26 | 
18 | O=C(O)CN(Cc1ccccn1)C(=O)c1ccc(-c2ccccc2)o1 | 100 | 
19 | Cc1oc(-c2ccc(Br)cc2)nc1C(=O)N(CC(=O)O)Cc1ccccn1 | 27 | 
20 | Cc1oc(-c2cccc(NC(=O)C3CC3)c2)nc1C(=O)N(CC(=O)O)Cc1ccccn1 | 14 | 
21 | Cc1oc(-c2cccc(C(F)(F)F)c2)nc1C(=O)N(CC(=O)O)Cc1ccccn1 | 35 | 
22 | Cc1oc(-c2cccc(-c3ccn[nH]3)c2)nc1C(=O)N(CC(=O)O)Cc1nc2ccccc2s1 | 0.11 | 
23 | Cc1oc(-c2ccc([N+](=O)[O-])cc2)nc1C(=O)N(CC(=O)O)Cc1ccccn1 | 151 | 

Row | Molecule | IC50 [1] [µM] | other results
24 | Cc1nc(-c2ccccc2)sc1C(=O)N(CC(=O)O)Cc1ccccn1 | 52 | 
25 | Cc1nc(-c2ccc(N)c([N+](=O)[O-])c2)sc1C(=O)N(CC(=O)O)Cc1ccccn1 | 13 | 
26 | COc1cccc(-c2nc(C)c(C(=O)N(CC(=O)O)Cc3nc4ccccc4s3)s2)c1 | 0.42 | 
27 | CC(=O)c1cccc(-c2nc(C)c(C(=O)N(CC(=O)O)Cc3ccccn3)s2)c1 | 216 | 
28 | COc1cccc(-c2nc(C)c(C(=O)N(CC(=O)O)Cc3ccccn3)o2)c1 | 17 | 
29 | Cc1oc(-c2cccc([N+](=O)[O-])c2)nc1C(=O)N(CC(=O)O)Cc1ccccn1 | 5.8 | IC50 [2]: > 300 µM; IC50 [3]: > 300 µM
30 | Nc1ncnc2c1ncn2[C@@H]1O[C@H](COP(=O)(O)OP(=O)(O)OP(=O)(O)O)[C@@H](O)[C@H]1O |  | Km [7]: 147 µM; Km [8]: > 0.8 µM; Km [9]: > 0.4 µM
31 | Cc1oc(-c2ccccc2)nc1C(=O)N(CC(=O)O)Cc1ccccc1 | > 300 | 
32 | Cc1oc(-c2ccccc2Br)nc1C(=O)N(CC(=O)O)Cc1ccccn1 | 44 | 
33 | Cc1oc(-c2ccccc2)nc1C(=O)N(CC(=O)O)Cc1cccnc1 | > 300 | 
34 | CC(=O)Nc1cccc(-c2nc(C(=O)N(CC(=O)O)Cc3ccccn3)c(C)o2)c1 | 28 | 
35 | Cc1oc(-c2ccccc2)nc1C(=O)N(CC(=O)O)Cc1nccs1 | 110 | 
36 | Cc1oc(-c2cccc(N3CCOCC3)c2)nc1C(=O)N(CC(=O)O)Cc1ccccn1 | 70 | 
37 | COc1cccc(-c2nc(C)c(C(=O)N(CC(=O)O)Cc3nc4ccccc4s3)o2)c1 | 0.27 | IC50 [2]: 6 µM; IC50 [3]: > 300 µM
38 | Cc1oc(-c2cccc(N)c2)nc1C(=O)N(CC(=O)O)Cc1ccccn1 | 153 | 
39 | COc1cccc(-c2nc(C(=O)N(CC(=O)O)Cc3ccccn3)c(C)o2)c1 | 15 | IC50 [2]: > 300 µM; IC50 [3]: > 300 µM
40 | O=P(O)(O)OC[C@@H](O)[C@H]1OC(O)[C@@H](O)[C@@H](O)[C@@H]1O (stereo partly drawn) |  | Km [10]: 0.6 µM; Km [11]: 0.23 µM
41 | Cc1oc(-c2ccccc2)nc1C(=O)N(CC(=O)O)Cc1ccccn1 | 51 | 
42 | Cc1nc(-c2ccc3ccccc3c2)sc1C(=O)N(CC(=O)O)Cc1nc2ccccc2s1 | 0.48 | IC50 [2]: 12 µM; IC50 [3]: > 33 µM
43 | Cc1oc(-c2ccccc2[N+](=O)[O-])nc1C(=O)N(CC(=O)O)Cc1ccccn1 | 141 | 
44 | Cc1oc(-c2ccccc2)nc1C(=O)N(CC(=O)O)Cc1ccncc1 | > 300 | 
45 | Ribokinase (Escherichia coli K-12), P0A9J6 (protein) MQNAGSLVVLGSINADHILNLQSFPTPGETVTGNHYQVAFGGKGANQAVAAGRSGANIAFIACTGDDSIGESVRQQLATDNIDITPVSVIKGESTGVALIFVNGEGENVIGIHAGANAALSPALVEAQRERIANASALLMQLESPLESVMAAAKIAHQNKTIVALNPAPARELPDELLALVDIITPNETEAEKLTGIRVENDEDAAKAAQVLHEKGIRTVLITLGSRGVWASVNGEGQRVPGFRVQAVDTIAAGDTFNGALITALLEEKPLPEAIRFAHAAAAIAVTRKGAQPSVPWREEIDAFLDRQR |  | Km [12]: 18 µM
